Assay results gathered from unrelated publications.
Lines come from different studies, so protocols differ.
KIT V559D/V654A: Mast/stem cell growth factor receptor Kit (KIT, Homo sapiens, UniProt P10721, V559D/V654A)
KIT D816H: Mast/stem cell growth factor receptor Kit (KIT, Homo sapiens, UniProt P10721, D816H)
KIT D816V: Mast/stem cell growth factor receptor Kit (KIT, Homo sapiens, UniProt P10721, D816V)
KIT V559D: Mast/stem cell growth factor receptor Kit (KIT, Homo sapiens, UniProt P10721, V559D)
KIT autoinhibited: Mast/stem cell growth factor receptor Kit, autoinhibited (KIT, Homo sapiens, UniProt P10721)
KIT T670I/V559D: Mast/stem cell growth factor receptor Kit (KIT, Homo sapiens, UniProt P10721, T670I/V559D)
KIT L576P: Mast/stem cell growth factor receptor Kit (KIT, Homo sapiens, UniProt P10721, L576P)
KIT: Mast/stem cell growth factor receptor Kit (KIT, Homo sapiens, UniProt P10721)
KIT A829P: Mast/stem cell growth factor receptor Kit (KIT, Homo sapiens, UniProt P10721, A829P)

O=C(Nc1cccnn1)N1CC(C/C=C/c2cncc(Oc3ccc(C(F)(F)F)cn3)n2)C1  remaining binding (KIT V559D/V654A; cell-free assay; competition with immobilised ligand; 1 µM): 100%
COc1cnc(Nc2cccc(S(N)(=O)=O)c2)nc1N1CCN(c2ccccc2)C(=O)C1  remaining binding (KIT D816H; binding; competition with immobilised ligand; 1 µM): 55%
N#Cc1ccccc1CSc1nnc2c(n1)[nH]c1ccccc12  remaining binding (KIT D816V; binding; competition with immobilised ligand; 10 µM): 75%
Cc1c(C(=O)O)cc(-c2ccc(C3CCNCC3)cc2)c2ccc(-c3ccc(C(F)(F)F)cc3)cc12  remaining binding (KIT V559D; binding; competition with immobilised ligand; 1 µM): 100%
CNC(=O)[C@@H]1CC[C@@H](n2c(-c3ccc4cnccc4c3)nc3ccc(C(=O)NCc4cccc(C(N)=O)c4)cc32)C1  remaining binding (KIT V559D; binding; competition with immobilised ligand; 1 µM): 100%
C[C@@]1(Cc2ccc(C#N)cc2)C(=O)N(c2cc(Cl)cc(Cl)c2)c2ncc(C(=O)NC3(c4nc(C5CCC5)no4)CC3)n21  remaining binding (KIT V559D; cell-free assay; competition with immobilised ligand; 1 µM): 99%
c1cnn2ncc(-c3ccnc(N4CCC45COC5)n3)c2c1  remaining binding (KIT V559D; binding; 1 µM): 78%
CN1CCN(c2ccc(Nc3nccc(-c4ccccc4)n3)cc2C(F)(F)F)CC1  remaining binding (KIT V559D/V654A; binding; 10 µM): 4%
CN(C)c1nccc(-c2cnn3ncccc23)n1  remaining binding (KIT autoinhibited; binding; 1 µM): 88%
CC(=O)N1CCC(c2ccc(C(=O)NC3=NCCN3)cc2C(F)(F)F)CC1  remaining binding (KIT D816V; cell-free assay; competition with immobilised ligand; 1 µM): 91%
N[C@H]1CCN(c2nccc(-c3cnn4ncccc34)n2)C1  remaining binding (KIT T670I/V559D; binding; 1 µM): 100%
COc1ncc2cc3ccccc3nc2c1C#N  remaining binding (KIT D816V; cell-free assay; competition with immobilised ligand; 5 µM): 95%
Nc1ncc2c(n1)-c1c([nH]c3ccc(C#CC4CC4)cc13)CCCC2  remaining binding (KIT L576P; binding; competition with immobilised ligand; 1 µM): 100%
C[C@@H]1CCN(c2nccc(-c3cnn4ncccc34)n2)C1  remaining binding (KIT D816H; binding; 1 µM): 79%
CN1CCN(c2ccc(Nc3nccc(-c4cccc([N+](=O)[O-])c4)n3)cc2C(F)(F)F)CC1  remaining binding (KIT D816V; binding; 10 µM): 1.1%
O=C(NCC1CCOCC1)c1n[nH]cc1NC(=O)c1c(F)cccc1F  remaining binding (KIT V559D; binding; competition with immobilised ligand; 1 µM): 100%
O=C(NCCCN1CCOCC1)c1ccc(Nc2ncc(Cl)c(-c3ccc(Cl)s3)n2)cc1  remaining binding (KIT V559D/V654A; binding; competition with immobilised ligand; 1 µM): 9.9%
CN1CCN(c2cnc3c(C4CCN(C(=O)c5ccc(OC(F)(F)F)cc5N)CC4)ncnc3c2)CC1  remaining binding (KIT autoinhibited; cell-free assay; competition with immobilised ligand; 1 µM): 85%
CN(C)c1nccc(-c2cnc3ncccn23)n1  remaining binding (KIT; binding; 1 µM): 69%
C[C@H](NC(=O)c1cnc2n1[C@](C)(Cc1ccc(C#N)cc1)C(=O)N2c1cc(Cl)c(F)c(Cl)c1)C(=O)NC1(c2ccccn2)CC1  remaining binding (KIT D816H; cell-free assay; competition with immobilised ligand; 1 µM): 100%
C[C@@H](c1ccc(-n2cnc3c(N)ncnc32)cc1)N1CCc2nn(C)c(Cc3ccccc3)c2C1=O  remaining binding (KIT A829P; binding; competition with immobilised ligand; 0.1 µM): 52%
O=C(c1ccc(Nc2ncc(Cl)c(-c3ccc(Cl)s3)n2)cc1)N1CCC(N2CCCC2)CC1  remaining binding (KIT D816H; binding; competition with immobilised ligand; 1 µM): 7.7%
NS(=O)(=O)c1cc(NC(=O)C2(c3ccccc3Cl)CC2)ccc1Oc1cccc(Cl)c1  remaining binding (KIT A829P; cell-free assay; competition with immobilised ligand; 1 µM): 69%
C=CC(=O)N1CCC(C(=O)NCC(=O)N2CCN(c3nc(-c4cnc(N)nc4C(F)F)nc(N4CCOCC4)n3)CC2)CC1  remaining binding (KIT; binding; competition with immobilised ligand; 1 µM): 93%
c1cncc(-c2cccc(Nc3nccc(NC4CCCCC4)n3)c2)c1  remaining binding (KIT L576P; binding; competition with immobilised ligand; 10 µM): 0%
CN(CCCC(F)(F)F)c1nccc(-c2cnn3ncccc23)n1  remaining binding (KIT V559D/V654A; binding; 1 µM): 100%
O=C(NCCCN1CCOCC1)c1ccc(Nc2nccc(-c3cc4ccccc4s3)n2)cc1  remaining binding (KIT A829P; binding; competition with immobilised ligand; 1 µM): 36%
COc1cnc(Nc2cccc(S(N)(=O)=O)c2)nc1N1CCN(c2ccccc2)CC1  remaining binding (KIT D816H; binding; competition with immobilised ligand; 1 µM): 66%
Cc1cnc(Nc2ccc(C(=O)N3CCC(N4CCCC4)CC3)cc2)nc1-c1cc2ccccc2s1  remaining binding (KIT T670I/V559D; binding; competition with immobilised ligand; 1 µM): 10%
CC(C)(C)c1ccc(-c2nc(CBr)nn2-c2cccc(O)c2)cc1  remaining binding (KIT T670I/V559D; cell-free assay; competition with immobilised ligand; 10 µM): 95%
O=C(c1ccc(Nc2ncc(Cl)c(-c3cc4ccccc4s3)n2)cc1)N1CCC(N2CCCC2)CC1  remaining binding (KIT L576P; binding; competition with immobilised ligand; 1 µM): 4.5%
COc1ccc2c(O[C@@H]3C[C@H]4C(=O)N[C@]5(C(=O)O)CC5/C=C\CCCCC[C@H](NC(=O)OC5CCCC5)C(=O)N4C3)cc(-c3csc(NC(=O)C(C)C)n3)nc2c1C (stereo partly drawn)  remaining binding (KIT T670I/V559D; cell-free assay; competition with immobilised ligand; 1 µM): 76%
COc1ccnn2ncc(-c3ccnc(N(C)C)n3)c12  remaining binding (KIT V559D; binding; 1 µM): 100%
O=C(Nc1c[nH]nc1C(=O)NC1CCNCC1)c1cc(F)cc(F)c1  remaining binding (KIT; binding; competition with immobilised ligand; 1 µM): 100%
CC1CCCN1c1nccc(-c2cnn3ncccc23)n1 (stereo not drawn)  remaining binding (KIT V559D/V654A; binding; 1 µM): 100%
CCN1CCN(Cc2ccc(C(=O)Nc3ccc(C)c(Oc4ccc5c(c4)CC(=O)N5)c3)cc2C(F)(F)F)CC1  remaining binding (KIT autoinhibited; binding; competition with immobilised ligand; 1 µM): 100%
